Source: ChEMBL document CHEMBL1155485, “Pyrimidine ribonucleotides with enhanced selectivity as P2Y(6) receptor agonists: novel 4-alkyloxyimino, (S)-methanocarba, and 5'-triphosphate gamma-ester modifications” (J Med Chem, 2010)

Legend:
[1] = Stability assessed as half life in aqueous acidic solution at pH 1.2 by HPLC; type: physicochemical; conditions: buffer
Outline: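 Nucleotide (10 μL of 2 mg/mL aqueous stock) mixed with 90 μL of HCl/NaCl buffer pH 1.2 and held at 37°C. Aliquots taken at intervals were diluted tenfold in water or 5 mM TBAP and run on reverse-phase HPLC with a 5 mM TBAP–acetonitrile gradient. Half-life was derived from peak area.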

P2Y purinoceptor 6 [2] = target: T1, P2Y purinoceptor 6 (Homo sapiens, UniProt Q15077); assay: Agonist activity at human recombinant P2Y6 receptor expressed in human 1321N1 cells assessed as [3H]inositol phosphate production by scintillation proximity assay; type: functional, cell-based
T1 sequence (Q15077 whole entry): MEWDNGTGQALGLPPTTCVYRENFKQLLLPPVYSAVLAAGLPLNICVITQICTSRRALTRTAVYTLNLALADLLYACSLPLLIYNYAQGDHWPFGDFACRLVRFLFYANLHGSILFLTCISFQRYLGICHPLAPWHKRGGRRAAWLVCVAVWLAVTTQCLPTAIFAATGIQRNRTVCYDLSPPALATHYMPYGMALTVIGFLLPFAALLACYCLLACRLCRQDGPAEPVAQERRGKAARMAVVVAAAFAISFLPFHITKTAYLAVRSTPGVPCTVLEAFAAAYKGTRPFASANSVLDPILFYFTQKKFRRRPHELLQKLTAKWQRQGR
Outline: (§1)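 Stably transfected 1321N1 astrocytoma cells (human P2Y2, P2Y4 or P2Y6 receptor) seeded at 20,000 cells/well two days before assay; labelled 16 h with myo-[3H]inositol (1.0 μCi) in serum-free inositol-free DMEM. Agonist added in HEPES pH 7.3/HBSS with LiCl (50 mM, fivefold stock), 30 min at 37°C; stopped with ice-cold 50 mM formic acid. [3H]inositol phosphates read by SPA.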

P2Y purinoceptor 6 [3] = target: T1, P2Y purinoceptor 6; assay: Agonist activity at human recombinant P2Y6 receptor expressed in human 1321N1 cells assessed as [3H]inositol phosphate production up to 10 uM by scintillation proximity assay; type: functional, cell-based
Outline: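 Human 1321N1 astrocytoma cells stably expressing the human P2Y2 or P2Y6 receptor, seeded at 20,000 cells/well two days before assay. Inositol lipids labelled for 16 h with 1.0 μCi myo-[3H]inositol in serum-free, inositol-free DMEM. Agonist added in HEPES pH 7.3/HBSS with LiCl, 30 min at 37°C. Stopped with ice-cold 50 mM formic acid; [3H]inositol phosphates counted by scintillation proximity assay. Triplicates.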

[4] = Stability assessed as half life by HPLC in presence of human 1321N1 cell membranes; type: ADME, cell-based
Outline: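 Nucleotide (10 μL of 2 mg/mL aqueous stock) mixed with 90 μL of astrocytoma cell membrane suspension in Dulbecco's PBS pH 7.4 (final protein 14.9 μg/mL), incubated at 37°C. At intervals, aliquots were diluted tenfold in water or 5 mM TBAP and analysed by reverse-phase HPLC (TBAP–acetonitrile gradient). Half-life was taken from peak area.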

Homo sapiens [5] = species: Homo sapiens; assay: Selectivity ratio of EC50 for human P2Y4 receptor to EC50 for human P2Y6 receptor
P2Y purinoceptor 2 [6] = target: T2, P2Y purinoceptor 2 (Homo sapiens, UniProt P41231); assay: Agonist activity at human recombinant P2Y2 receptor expressed in human 1321N1 cells assessed as [3H]inositol phosphate production by scintillation proximity assay; type: functional, cell-based; outline: as §1
T2 sequence (P41231 whole entry): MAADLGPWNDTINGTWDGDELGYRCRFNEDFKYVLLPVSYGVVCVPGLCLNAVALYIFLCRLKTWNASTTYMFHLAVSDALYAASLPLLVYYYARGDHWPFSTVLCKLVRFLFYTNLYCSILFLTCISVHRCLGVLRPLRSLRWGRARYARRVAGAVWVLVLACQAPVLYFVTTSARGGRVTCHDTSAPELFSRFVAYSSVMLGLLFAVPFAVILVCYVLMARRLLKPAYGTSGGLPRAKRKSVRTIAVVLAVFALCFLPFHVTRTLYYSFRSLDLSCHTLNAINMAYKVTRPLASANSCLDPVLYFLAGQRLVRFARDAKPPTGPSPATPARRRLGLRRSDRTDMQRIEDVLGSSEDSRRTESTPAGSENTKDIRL

P2Y purinoceptor 4 = P2Y purinoceptor 4 (Homo sapiens, UniProt P51582); assay: Agonist activity at human recombinant P2Y4 receptor expressed in human 1321N1 cells assessed as [3H]inositol phosphate production by scintillation proximity assay; type: functional, cell-based; outline: as §1
Sequence of P2Y purinoceptor 4 (P51582 whole entry): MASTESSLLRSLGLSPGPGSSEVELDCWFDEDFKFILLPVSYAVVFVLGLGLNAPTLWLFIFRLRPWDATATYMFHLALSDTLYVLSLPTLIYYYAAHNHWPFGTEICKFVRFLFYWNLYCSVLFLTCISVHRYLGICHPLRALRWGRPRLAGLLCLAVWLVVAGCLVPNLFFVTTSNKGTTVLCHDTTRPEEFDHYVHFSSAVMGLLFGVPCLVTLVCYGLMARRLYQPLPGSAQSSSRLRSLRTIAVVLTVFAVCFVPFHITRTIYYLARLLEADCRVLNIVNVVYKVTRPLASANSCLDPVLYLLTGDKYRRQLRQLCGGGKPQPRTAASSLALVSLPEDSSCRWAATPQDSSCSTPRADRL

Homo sapiens [7] = species: Homo sapiens; assay: Selectivity ratio of EC50 for human P2Y2 receptor to EC50 for human P2Y6 receptor
P2Y purinoceptor 2 [8] = target: T2, P2Y purinoceptor 2; assay: Agonist activity at human recombinant P2Y2 receptor expressed in human 1321N1 cells assessed as [3H]inositol phosphate production at 10 uM by scintillation proximity assay; type: functional, cell-based

| Compound | t1/2 [1] [h] | EC50 (P2Y purinoceptor 6 [2]) [nM] | t1/2 [4] [h] | EC50 (P2Y purinoceptor 2 [6]) [nM] | EC50 (P2Y purinoceptor 4) [nM] | other results |
| --- | --- | --- | --- | --- | --- | --- |
| CCN(CC)CC.O=c1ccn([C@@H]2O[C@H](COP(=O)(O)OP(=O)(O)OP(=O)(O)O[C@H]3O[C@H](CO)[C@@H](O)[C@H](O)[C@H]3O)[C@@H](O)[C@H]2O)c(=O)[nH]1 | 5.1 | > 10000 | 29 |  |  | Activity (P2Y purinoceptor 6 [3]): < 50% |
| O=c1[nH]c(=O)n([C@@H]2O[C@H](COP(=O)(O)OP(=O)(O)O)[C@@H](O)[C@H]2O)cc1I |  | 15 |  |  |  |  |
| CCN(CC)CC.CO/N=c1/ccn([C@@H]2O[C@H](COP(=O)(O)OP(=O)(O)OP(=O)(O)OC[C@H]3O[C@@H](n4ccc(=O)[nH]c4=O)[C@H](O)[C@@H]3O)[C@@H](O)[C@H]2O)c(=O)[nH]1 | 120 | 12 | 23 | 170 | 790 | Ratio EC50 (Homo sapiens [5]): 66; Ratio EC50 (Homo sapiens [7]): 14 |
| O=c1ccn([C@@]23C[C@H]2[C@H](COP(=O)(O)OP(=O)(O)OP(=O)(O)O)[C@@H](O)[C@H]3O)c(=O)[nH]1 |  | 1370 |  | 80 | 300 |  |
| CCN(CC)CC.O=c1[nH]/c(=N\OCc2ccccc2)ccn1[C@@H]1O[C@H](COP(=O)(O)OP(=O)(O)O)[C@@H](O)[C@H]1O | 126 |  | 26 | 2130 | 1150 | Ratio EC50 (Homo sapiens [5]): 44; Ratio EC50 (Homo sapiens [7]): 82 |
| O=c1ccn([C@@H]2O[C@H](COP(=O)(O)OP(=O)(O)OP(=O)(O)O)[C@@H](O)[C@H]2O)c(=O)[nH]1 [URIDINE TRIPHOSPHATE] | 23 |  | 31 |  |  |  |
| CCN(CC)CC.CO/N=c1/ccn([C@@H]2O[C@H](COP(=O)(O)OP(=O)(O)O)[C@@H](O)[C@H]2O)c(=O)[nH]1 | 116 |  | 55 | 3600 | 6450 |  |
| CO/N=c1/ccn([C@@H]2O[C@H](COP(=O)(O)CP(=O)(O)O)[C@@H](O)[C@H]2O)c(=O)[nH]1 |  |  |  |  |  | Activity (P2Y purinoceptor 2 [8]): < 50% |
| CCN(CC)CC.O=c1ccn([C@@H]2O[C@H](COP(=O)(O)CP(=O)(O)OP(=O)(O)OC[C@H]3O[C@@H](n4ccc(=O)[nH]c4=O)[C@H](O)[C@@H]3O)[C@@H](O)[C@H]2O)c(=O)[nH]1 | 34 | 1300 | 62 | > 10000 |  |  |
| O=c1[nH]c(=O)n([C@@H]2O[C@H](COP(=O)(O)CP(=O)(O)O)[C@@H](O)[C@H]2O)cc1I |  | 130 |  |  |  |  |
| CO/N=c1/ccn([C@@H]2O[C@H](COP(=O)(O)OP(=O)(O)OP(=O)(O)O[C@H]3O[C@H](CO)[C@@H](O)[C@H](O)[C@H]3O)[C@@H](O)[C@H]2O)c(=O)[nH]1 |  | 180 |  | > 10000 |  | Activity (P2Y purinoceptor 2 [8]): < 50% |
| O=c1[nH]c(=O)n([C@@H]2O[C@H](COP(=O)(O)OP(=O)(O)OP(=O)(O)O[C@H]3O[C@H](CO)[C@@H](O)[C@H](O)[C@H]3O)[C@@H](O)[C@H]2O)cc1I |  | 4690 |  |  |  |  |
| CCN(CC)CC.O=c1ccn([C@@H]2O[C@H](COP(=O)(O)OP(=O)(O)OP(=O)(O)Oc3ccccc3)[C@@H](O)[C@H]2O)c(=O)[nH]1 | 164 | 2130 | 43 | > 10000 |  | Activity (P2Y purinoceptor 6 [3]): < 50%; Activity (P2Y purinoceptor 2 [8]): < 50% |
| O=c1ccn([C@@H]2O[C@H](COP(=O)(O)CP(=O)(O)O)[C@@H](O)[C@H]2O)c(=O)[nH]1 |  | 700 |  |  |  |  |
| CO/N=c1/ccn([C@@H]2O[C@H](COP(=O)(O)OP(=O)(O)OP(=O)(O)Oc3ccccc3)[C@@H](O)[C@H]2O)c(=O)[nH]1 |  | 3490 |  | > 10000 |  | Activity (P2Y purinoceptor 2 [8]): < 50% |
| CCN(CC)CC.O=c1ccn([C@@H]2O[C@H](COP(=O)(O)CP(=O)(O)OP(=O)(O)O[C@H]3O[C@H](CO)[C@@H](O)[C@H](O)[C@H]3O)[C@@H](O)[C@H]2O)c(=O)[nH]1 | 2.8 | > 10000 | 19 |  |  | Activity (P2Y purinoceptor 6 [3]): < 50% |
| CCN(CC)CC.O=c1ccn([C@@H]2O[C@H](COP(=O)(O)OP(=O)(O)OP(=O)(O)OC3CCCCC3)[C@@H](O)[C@H]2O)c(=O)[nH]1 | 193 | 6990 | 62 | 2280 |  |  |
| CO/N=c1\ccn([C@@H]2O[C@H](COP(=O)(O)OP(=O)(O)OP(=O)(O)O)[C@@H](O)[C@H]2O)c(=O)[nH]1 |  | 80 |  | 50 | 50 |  |
| CCO/N=c1/ccn([C@@H]2O[C@H](COP(=O)(O)OP(=O)(O)O)[C@@H](O)[C@H]2O)c(=O)[nH]1 |  |  |  | 280 | 180 |  |
| CC(C)(C)O/N=c1/ccn([C@@H]2O[C@H](COP(=O)(O)OP(=O)(O)O)[C@@H](O)[C@H]2O)c(=O)[nH]1 |  |  |  | 3510 | 6230 |  |
| O=C(Cn1c(=O)ccn([C@@H]2O[C@H](COP(=O)(O)OP(=O)(O)OP(=O)(O)O[C@H]3O[C@H](CO)[C@@H](O)[C@H](O)[C@H]3O)[C@@H](O)[C@H]2O)c1=O)c1ccccc1 |  | > 10000 |  |  |  | Activity (P2Y purinoceptor 6 [3]): < 50% |
| CONc1ccn([C@@H]2O[C@H](COP(=O)(O)OP(=O)(O)OP(=O)(O)OC[C@H]3O[C@@H](n4ccc(NOC)nc4=O)[C@H](O)[C@@H]3O)[C@@H](O)[C@H]2O)c(=O)n1 |  | 63 |  | 2120 | 560 |  |
